# Test results as given in article PMC3889518 (European Journal of Clinical Pharmacology, 2013).
# “Also recorded” adds a separate entry of the source.
# Key:
# [1] = Safety and tolerability in healthy subjects; type: in vivo, human
# CYP2C8 [2] = conditions: cited from earlier work
# CYP3A4 [3] = conditions: co-administration with ketoconazole, strong inhibitor of CYP3A4; cited from earlier work
# OATP1B1 = conditions: co-administration of cyclosporin, inhibitor of OATP1B1; cited from earlier work
# [4] = high first-pass effect; cited from earlier work
# CYP3A4 [5] = target: CYP3A4 (Homo sapiens, UniProt P08684); type: in vivo; conditions: repeat dosing of vercirnon 500 mg BID, midazolam probe, healthy subjects
# CYP2C8 [6] = target: T1, CYP2C8 (Homo sapiens, UniProt P10632); type: in vivo; conditions: repeat dosing of vercirnon 500 mg BID, pioglitazone probe, healthy subjects
# T1 sequence (P10632 1-490): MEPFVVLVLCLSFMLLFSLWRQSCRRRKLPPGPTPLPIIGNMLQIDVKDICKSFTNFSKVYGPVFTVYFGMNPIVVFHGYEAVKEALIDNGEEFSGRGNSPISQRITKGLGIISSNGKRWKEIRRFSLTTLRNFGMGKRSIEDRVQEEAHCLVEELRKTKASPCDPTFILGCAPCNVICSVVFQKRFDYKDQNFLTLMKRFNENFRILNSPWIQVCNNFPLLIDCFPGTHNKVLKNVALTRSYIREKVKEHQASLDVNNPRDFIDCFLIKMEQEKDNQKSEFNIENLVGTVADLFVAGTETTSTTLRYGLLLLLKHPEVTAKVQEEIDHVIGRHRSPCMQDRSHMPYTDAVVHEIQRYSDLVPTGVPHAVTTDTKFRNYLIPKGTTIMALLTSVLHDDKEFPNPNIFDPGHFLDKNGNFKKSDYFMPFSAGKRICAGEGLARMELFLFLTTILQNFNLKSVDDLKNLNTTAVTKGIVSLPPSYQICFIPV
# CYP2C19 = CYP2C19 (Homo sapiens, UniProt P33261); type: in vivo; conditions: repeat dosing of vercirnon 500 mg BID, omeprazole probe, healthy subjects
# BCRP and OATP1B1 = type: in vivo, human; conditions: repeat dosing of vercirnon 500 mg BID, rosuvastatin probe, healthy subjects
# In short: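 Open-label, single-sequence study in 24 healthy adults aged 18–55. Rosuvastatin 10 mg oral tablet was given alone on day 4 and again on day 14 with vercirnon 500 mg BID after meals (days 5–14). Dosing was 30 min after breakfast with 240 mL water. Serial plasma samples were taken over 48 h. Non-compartmental AUC0–∞ was loge-transformed and analysed in a mixed-effects model (treatment fixed, subject random), giving a geometric LS mean ratio with 90% CI.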
# [7] = type: in vivo, human; conditions: day 10 compared with day 5, vercirnon 500 mg BID
# In short: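 Vercirnon 500 mg BID, taken after meals, starting study day 5. Six volunteers had serial plasma sampling over 24 h on days 5 and 10 for vercirnon and two metabolites. Non-compartmental AUC0–τ, Cmax and tmax were determined. Accumulation ratio for AUC0–τ and Cmax compared day 10 with day 5. Metabolite:parent AUC0–τ ratios were molar. Steady state was tested on day 6–11 troughs from all 24 subjects by the 90% CI of the regression slope.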
# [8] = oral administration 250 to 1,000 mg; cited from earlier work
# [9] = ref ChemoCentryx, data on file; cited from earlier work
# [10] = tested on: human p-glycoprotein transporter protein; conditions: ref ChemoCentryx, data on file; cited from earlier work
# [11] = ref ChemoCentryx, data on file; cited from earlier work; remark: listed apart in the source
# [12] = multiple oxidative and reductive pathways, including CYP3A4, CYP2C19 and CYP2B6; ref ChemoCentryx, data on file; cited from earlier work
# [13] = read-out: maximum observed concentration [Cmax] range; likely therapeutic plasma concentrations; ref ChemoCentryx, data on file; cited from earlier work
# [14] = tested on: breast cancer resistant protein (BCRP); conditions: ref ChemoCentryx and GlaxoSmithKline, data on file; cited from earlier work
# OAT1B1 = conditions: ref ChemoCentryx and GlaxoSmithKline, data on file; cited from earlier work
# OAT1 = conditions: ref ChemoCentryx and GlaxoSmithKline, data on file; cited from earlier work
# OAT3 = conditions: ref ChemoCentryx and GlaxoSmithKline, data on file; cited from earlier work
# CYP2C8 [15] = conditions: strong inhibitor of CYP2C8; cited from earlier work
# Sequence of CYP3A4 (Homo sapiens, UniProt P08684) (P08684 whole entry): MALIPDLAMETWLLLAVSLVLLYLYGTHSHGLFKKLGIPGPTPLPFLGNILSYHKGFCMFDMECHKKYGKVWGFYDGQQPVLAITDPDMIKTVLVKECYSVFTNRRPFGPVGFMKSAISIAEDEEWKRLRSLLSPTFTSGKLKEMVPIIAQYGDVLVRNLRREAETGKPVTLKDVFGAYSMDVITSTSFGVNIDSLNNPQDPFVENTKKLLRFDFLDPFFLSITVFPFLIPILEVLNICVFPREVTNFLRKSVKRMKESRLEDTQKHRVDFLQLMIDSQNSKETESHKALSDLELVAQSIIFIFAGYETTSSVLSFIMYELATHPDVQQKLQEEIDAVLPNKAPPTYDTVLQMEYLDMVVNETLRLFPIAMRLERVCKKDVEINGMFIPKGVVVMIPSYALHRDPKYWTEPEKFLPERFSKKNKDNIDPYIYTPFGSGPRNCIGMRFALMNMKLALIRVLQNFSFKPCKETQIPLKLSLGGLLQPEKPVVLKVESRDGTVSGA
# Sequence of CYP2C19 (P33261 whole entry): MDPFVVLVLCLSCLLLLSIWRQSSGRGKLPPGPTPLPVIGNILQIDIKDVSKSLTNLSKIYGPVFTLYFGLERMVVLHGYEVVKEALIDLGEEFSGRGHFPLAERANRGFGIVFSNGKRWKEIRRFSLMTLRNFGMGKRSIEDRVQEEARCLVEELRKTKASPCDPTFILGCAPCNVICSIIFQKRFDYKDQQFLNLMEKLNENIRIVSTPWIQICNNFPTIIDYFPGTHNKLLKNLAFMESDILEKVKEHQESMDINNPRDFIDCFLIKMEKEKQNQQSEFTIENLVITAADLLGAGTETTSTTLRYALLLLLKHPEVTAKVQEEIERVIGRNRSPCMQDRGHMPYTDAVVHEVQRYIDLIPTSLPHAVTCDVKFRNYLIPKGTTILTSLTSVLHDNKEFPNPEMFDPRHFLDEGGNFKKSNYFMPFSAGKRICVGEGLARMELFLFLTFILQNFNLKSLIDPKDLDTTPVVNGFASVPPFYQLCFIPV
structure (smiles),measurement,setting,value
"Cc1ncc2n1-c1ccc(Cl)cc1C(c1ccccc1F)=NC2 [Midazolam, reference compound]","Somnolence, number of subjects reporting","[1]; of 24 subjects, on 19 occasions, midazolam alone or midazolam + vercirnon",13 subjects
CCc1ccc(CCOc2ccc(CC3SC(=O)NC3=O)cc2)nc1 (stereo not drawn) [Pioglitazone],Increase of pioglitazone AUC,CYP2C8 [2]; co-administration with gemfibrozil,3.4 fold
same,Decrease of exposure (AUC) of pioglitazone,"CYP2C8 [2]; co-administration with rifampin, inducer of CYP2C8",54%
same,Increase of pioglitazone,CYP3A4 [3],34%
CC(C)c1nc(N(C)S(C)(=O)=O)nc(-c2ccc(F)cc2)c1/C=C/[C@@H](O)C[C@@H](O)CC(=O)O [Rosuvastatin],Increase of rosuvastatin AUC,OATP1B1,7 fold
same,bioavailability,[4],~20%
CC(C)(C)c1ccc(S(=O)(=O)Nc2ccc(Cl)cc2C(=O)c2cc[n+]([O-])cc2)cc1 [Vercirnon],Effect on CYP3A4 enzyme activity,CYP3A4 [5],no clinically significant effect
same,Effect on CYP2C8 enzyme activity,CYP2C8 [6],no clinically significant effect
same,Effect on CYP2C19 enzyme activity,CYP2C19,no clinically significant effect
same,Effect on BCRP or OATP1B1 transporter activity,BCRP and OATP1B1,no clinically significant effect
same,Average accumulation in terms of AUC0–τ,[7],14%
same,Average accumulation in terms of Cmax,[7],3%
same,Tolerability,"[1]; 24 healthy subjects, all treatments over 14 days, vercirnon 500 mg BID",well tolerated
same,time to maximum concentration (tmax),[8],3 to 4 h
same,protein bound,[9],> 90%
same,Substrate for human p-glycoprotein transporter protein or other transport proteins,[10],unlikely to be a substrate
same,Permeability,[11],passively permeable
same,Metabolism,[12],extensively metabolised
same,Cmax,[13],3 to 5 µM
same,Inhibition of BCRP in vitro,[14],can inhibit
same,Inhibition of OAT1B1 in vitro,OAT1B1,has the potential to inhibit; also recorded: can inhibit
same,Inhibition of OAT1 in vitro,OAT1,can inhibit
same,Inhibition of OAT3 in vitro,OAT3,can inhibit
Cc1ccc(C)c(OCCCC(C)(C)C(=O)O)c1 [gemfibrozil],Ki,CYP2C8 [15],69 to 75 µM
